Active and inactive are the calls of the source. The calls are words filed in the database; no cut-off is given here.
Legend:
4T1 [1] = assay: Inhibition of cell migration in mouse 4T1 cells assessed as wound closure rate at 0.2 mM measured up to 36 hrs by inverted optical microscopic method based wound healing assay (reference value: 82%); assay type: functional; set-up: scale not given: the % may be the effect or the level left
4T1 [2] = assay: Induction of apoptosis in mouse 4T1 cells assessed as viable cells at 0.4 mM incubated for 24 hrs by Annexin V-FITC/PI based FACS analysis (reference value: 92.2%); assay type: functional; details: 4T1, 24 h, read-out: Activity
4T1 [3] = assay: Induction of apoptosis in mouse 4T1 cells assessed as necrotic cells at 0.4 mM incubated for 24 hrs by Annexin V-FITC/PI based FACS analysis (reference value: 0.47%); assay type: functional
4T1 [4] = assay: Antitumour activity against mouse 4T1 cells xenografted in BALB/c mouse assessed as […] at 10 mg/kg administered intratumorally and measured after 24 days by H and E staining based inverted optical microscopic method; assay type: functional, organism-based
Method in brief: (§1)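 BALB/c mice bearing subcutaneous 4T1 tumours received 6 doses at 10 mg/kg body weight, matched for YSL monomer molar amount, with saline as control. Tumour sections were stained for H&E, CD31, Ki-67 and TUNEL. n = 5.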

4T1 [5] = assay: Induction of cell death in mouse 4T1 cells incubated for 24 hrs by PI staining based inverted microscopic method; assay type: functional
Method in brief: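 Live–dead staining of 4T1 cells after 24 h exposure to 0.4 mM, read by PI staining. A 0.8 mM level was also examined.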

4T1 [6] = assay: Inhibition of metastasis in mouse 4T1 cells assessed as formation of pseudopods at 0.2 mM incubated for 24 hrs by SEM analysis; assay type: functional, cell-based
Method in brief: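 4T1 cells treated 24 h, then imaged by scanning electron microscopy for pseudopod formation. Dendrimers were tested at 0.2 mM and the reference at 10–5 mM.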

4T1 [7] = assay: Potency index, ratio of test compound effect to YSL effect for inhibition of cell migration in mouse 4T1 cells; assay type: functional
4T1 [8] = assay: Inhibition of metastasis in mouse 4T1 cells assessed as cell shrinkage at 0.2 mM incubated for 24 hrs by Hoechst 33342 staining based confocal laser scanning microscopic method; assay type: functional
Method in brief: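 After 24 h treatment, 4T1 cells were stained with Alexa Fluor 488 phalloidin for F-actin and Hoechst 33342 for nuclei, then imaged by fluorescence microscopy to assess cytoskeleton and cell morphology.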

[9] = Toxicity in BALB/c mouse xenografted with mouse 4T1 cells assessed as change in blood urea nitrogen level at 10 mg/kg administered intratumorally and measured after 24 days; assay type: organism-based; details: in vivo, other, 576 h
4T1 [10] = assay: Antitumour activity against mouse 4T1 cells xenografted in BALB/c mouse assessed as increase in number of TUNEL positive cells at 10 mg/kg administered intratumorally and measured after 24 days by H and E staining based inverted optical microscopic method; assay type: functional, organism-based; method in brief: as §1

COC(=O)[C@H](CCCCNC(=O)[C@H](CCCCNC(=O)[C@H](CCCCNC(=O)[C@H](CC(C)C)NC(=O)[C@H](CO)NC(=O)[C@@H](N)Cc1ccc(O)cc1)NC(=O)[C@H](CC(C)C)NC(=O)[C@H](CO)NC(=O)[C@@H](N)Cc1ccc(O)cc1)NC(=O)[C@H](CCCCNC(=O)[C@H](CC(C)C)NC(=O)[C@H](CO)NC(=O)[C@@H](N)Cc1ccc(O)cc1)NC(=O)[C@H](CC(C)C)NC(=O)[C@H](CO)NC(=O)[C@@H](N)Cc1ccc(O)cc1)NC(=O)[C@H](CCCCNC(=O)[C@H](CCCCNC(=O)[C@H](CC(C)C)NC(=O)[C@H](CO)NC(=O)[C@@H](N)Cc1ccc(O)cc1)NC(=O)[C@H](CC(C)C)NC(=O)[C@H](CO)NC(=O)[C@@H](N)Cc1ccc(O)cc1)NC(=O)[C@H](CCCCNC(=O)[C@H](CC(C)C)NC(=O)[C@H](CO)NC(=O)[C@@H](N)Cc1ccc(O)cc1)NC(=O)[C@H](CC(C)C)NC(=O)[C@H](CO)NC(=O)[C@@H](N)Cc1ccc(O)cc1
Activity (4T1 [1]): 30% | viability at 400 µM (4T1 [2]): 37.5% | Activity (4T1 [3]): 2.41% | Activity (4T1 [4]): Active | Activity (4T1 [5]): Dose-dependent effect | inhibition (4T1 [6]): inactive | Ratio (4T1 [7]): 4.5 | inhibition (4T1 [8]): Active | Activity [9]: Non-Toxic | Activity (4T1 [10]): Active
